Experiment [1] concerns the target Hepatocyte growth factor receptor (Homo sapiens, UniProt P08581). Nature of the experiment: Inhibition of Met (unknown origin).
The test system of experiment [2] is CWR22R. Kind of experiment: Antitumor activity against human 22Rv1 cells harboring PIK3CA Q546R/TP53 Q331R mutant xenografted in mouse assessed as tumor growth inhibition at 5 mg/kg, po. The format is functional. The following applies: read-out: TGI. (In general: A xenograft is tissue or cells of one species grown in another, often human tumour cells in immunodeficient mice.)

Experiment [3] concerns NCI-H2122. Kind of experiment: Antitumor activity against human NCI-H2122 cells xenografted in mouse assessed as reduction in ERK phosphorylation at 1 to 10 mg/kg, po administered for 3 days and measured at 24 hrs by Western blot analysis. Format: functional. More on the design: scale not given: the % may be the effect or the level left. The following applies: time 96 hrs. The method in brief: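 NCI-H2122 xenograft mice received 3 daily oral doses of 1, 3, 5 or 10 mg/kg. Tumors were collected 2, 8 and 24 h after the last dose, pulverized on dry ice and lysed. Lysates were run on 4–12% SDS-PAGE and transferred to nitrocellulose. p-ERK1/2 and t-ERK1/2 bands were quantified on an Odyssey imager and expressed relative to vehicle-treated mice (0 h).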

For experiment [4], the system named is COLO-829. Kind of experiment: Antiproliferative activity against human COLO-829 cells assessed as reduction in cell viability incubated for 96 hrs in presence of 4-(2-(1H-indazol-4-yl)-6-((4-(methylsulfonyl)piperazin-1-yl)methyl)thieno[3,2-d]pyrimidin-4-yl)morpholine. The format is functional, cell-based.
Experiment [5] deals with DLD-1. Nature of the experiment: Antitumor activity against human DLD-1 cells xenografted in mouse assessed as tumor growth inhibition at 10 mg/kg, po administered every third day for 21 days in presence of 4-(2-(1H-indazol-4-yl)-6-((4-(methylsulfonyl)piperazin-1-yl)methyl)thieno[3,2-d]pyrimidin-4-yl)morpholine. Format: functional. The following applies: DLD-1, 504 h, time 21 day, read-out: TGI. The method in brief:
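Human tumor xenografts in mice. Drugs given orally, as single agents or combined with the PI3K inhibitor. Schedules were daily (QD) or every third day (Q3D) over 21 days. Tumor volume was measured by caliper as (L×W×W)/2. %TGI = 100×[1 − AUC(treatment/d)/AUC(vehicle/d)] from fitted growth curves, with group means. Tumor lysates were immunoblotted for pS6.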

The test system of experiment [6] is 888-mel. Nature of the experiment: Inhibition of AKT phosphorylation in human 888-mel cells preincubated with compound for 24 hrs followed by compound washout and measured after 2 hrs in presence of 4-(2-(1H-indazol-4-yl)-6-((4-(methylsulfonyl)piperazin-1-yl)methyl)thieno[3,2-d]pyrimidin-4-yl)morpholine by immunoblotting analysis. The format is cell-based. In short, it runs like this: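 The medium was then exchanged to remove compound. Lysates were prepared 2 and 24 h after washout and immunoblotted for cleaved PARP, p-AKT and p-ERK using HRP secondary antibody and ECL.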
In general terms: Immunoblotting shows a protein as a band on a membrane.

The source made the active and inactive calls. The rule behind the calls is not given here.

Hepatocyte growth factor receptor, sequence (P08581 whole entry): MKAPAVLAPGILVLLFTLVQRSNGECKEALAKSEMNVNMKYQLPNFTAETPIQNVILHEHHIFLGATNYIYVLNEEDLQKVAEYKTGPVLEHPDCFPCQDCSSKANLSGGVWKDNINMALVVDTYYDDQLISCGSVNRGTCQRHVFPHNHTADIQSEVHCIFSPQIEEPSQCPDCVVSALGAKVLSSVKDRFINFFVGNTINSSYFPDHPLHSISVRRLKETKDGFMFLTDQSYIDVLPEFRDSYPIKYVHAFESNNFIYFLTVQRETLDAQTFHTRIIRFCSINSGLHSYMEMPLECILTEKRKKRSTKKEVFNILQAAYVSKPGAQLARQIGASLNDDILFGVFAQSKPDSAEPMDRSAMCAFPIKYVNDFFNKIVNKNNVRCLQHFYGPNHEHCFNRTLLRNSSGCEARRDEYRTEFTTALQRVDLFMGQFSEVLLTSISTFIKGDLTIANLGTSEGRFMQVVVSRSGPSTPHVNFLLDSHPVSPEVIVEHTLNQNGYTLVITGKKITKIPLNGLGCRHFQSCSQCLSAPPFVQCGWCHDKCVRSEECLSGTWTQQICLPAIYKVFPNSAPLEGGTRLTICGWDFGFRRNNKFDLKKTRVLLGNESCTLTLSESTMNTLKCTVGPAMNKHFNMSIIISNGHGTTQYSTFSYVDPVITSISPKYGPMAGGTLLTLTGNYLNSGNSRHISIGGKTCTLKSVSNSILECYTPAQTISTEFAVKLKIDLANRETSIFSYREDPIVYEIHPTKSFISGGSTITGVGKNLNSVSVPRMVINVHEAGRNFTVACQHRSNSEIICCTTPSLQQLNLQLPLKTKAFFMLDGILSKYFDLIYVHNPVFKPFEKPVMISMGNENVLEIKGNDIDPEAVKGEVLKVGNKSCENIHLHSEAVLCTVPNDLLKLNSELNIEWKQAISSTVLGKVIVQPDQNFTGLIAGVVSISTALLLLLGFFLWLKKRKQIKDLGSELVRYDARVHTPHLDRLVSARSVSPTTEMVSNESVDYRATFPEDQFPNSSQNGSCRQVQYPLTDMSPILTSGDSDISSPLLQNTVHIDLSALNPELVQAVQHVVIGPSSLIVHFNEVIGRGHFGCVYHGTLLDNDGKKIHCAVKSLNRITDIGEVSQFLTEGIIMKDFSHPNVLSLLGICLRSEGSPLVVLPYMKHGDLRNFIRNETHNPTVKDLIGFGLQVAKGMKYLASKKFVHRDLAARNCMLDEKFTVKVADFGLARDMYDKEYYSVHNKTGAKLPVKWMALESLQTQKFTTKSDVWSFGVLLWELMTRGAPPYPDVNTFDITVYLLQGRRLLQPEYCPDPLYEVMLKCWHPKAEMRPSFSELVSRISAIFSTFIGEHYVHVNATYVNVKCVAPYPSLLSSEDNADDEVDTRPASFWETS

Consider `O=C(c1ccc(F)c(F)c1Nc1ccc(I)cc1F)N1CC(O)([C@@H]2CCCCN2)C1` [COBIMETINIB], for which, in experiment [1], the IC50 (usually the concentration needed to halve the response being measured) is more than 10 µM. Besides, the inhibition in vivo at 5 mg/kg in experiment [2] was found to be 106%. Moreover, the Activity in experiment [3] is 73%. Moreover, the result in experiment [4] was inactive. Also, in experiment [5], the inhibition in vivo at 10 mg/kg came out at 72%. Moreover, the inhibition result in experiment [6] was “Active”.

Source of the values: ChEMBL document CHEMBL5678805, “Intermittent administration of MEK inhibitor GDC-0973 plus PI3K inhibitor GDC-0941 triggers robust apoptosis and tumor growth inhibition” (Cancer Res, 2012).
